Source: PubChem (Johns Hopkins Ion Channel Center)
Sampled rows, rich in hits. Any-hit rate of the full collection: about 2.3%.
TRPC6 inh – inhibitors of mouse TRPC6 channel; actives 1.1% (n = 310,000); HEK293-TRPC6, membrane potential dye, ACh-evoked depolarization; stronger effect = lower value; B-score at 10 µM; Q61143;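 active = B-score under library mean minus 3 SD, initial fluorescence not abnormally high, positive integrated signal ratio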;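 note: B-score derived from integrated fluorescence ratio over the kinetic read; more negative B-score means stronger inhibition of depolarization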
TRPC4 block – TRPC4 (mouse) channel inhibition | HEK293 TRPC4beta/mu-opioid, DAMGO-evoked Fluo4 calcium flux; stronger effect = lower value | B-score at 10 µM | actives 0.39% (n = 300,000);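 active = B-score over 3 SD under the library average, no early fluorescence shift, positive overall ratio signal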
Target sequence (Q9QUQ5 whole entry, looked up): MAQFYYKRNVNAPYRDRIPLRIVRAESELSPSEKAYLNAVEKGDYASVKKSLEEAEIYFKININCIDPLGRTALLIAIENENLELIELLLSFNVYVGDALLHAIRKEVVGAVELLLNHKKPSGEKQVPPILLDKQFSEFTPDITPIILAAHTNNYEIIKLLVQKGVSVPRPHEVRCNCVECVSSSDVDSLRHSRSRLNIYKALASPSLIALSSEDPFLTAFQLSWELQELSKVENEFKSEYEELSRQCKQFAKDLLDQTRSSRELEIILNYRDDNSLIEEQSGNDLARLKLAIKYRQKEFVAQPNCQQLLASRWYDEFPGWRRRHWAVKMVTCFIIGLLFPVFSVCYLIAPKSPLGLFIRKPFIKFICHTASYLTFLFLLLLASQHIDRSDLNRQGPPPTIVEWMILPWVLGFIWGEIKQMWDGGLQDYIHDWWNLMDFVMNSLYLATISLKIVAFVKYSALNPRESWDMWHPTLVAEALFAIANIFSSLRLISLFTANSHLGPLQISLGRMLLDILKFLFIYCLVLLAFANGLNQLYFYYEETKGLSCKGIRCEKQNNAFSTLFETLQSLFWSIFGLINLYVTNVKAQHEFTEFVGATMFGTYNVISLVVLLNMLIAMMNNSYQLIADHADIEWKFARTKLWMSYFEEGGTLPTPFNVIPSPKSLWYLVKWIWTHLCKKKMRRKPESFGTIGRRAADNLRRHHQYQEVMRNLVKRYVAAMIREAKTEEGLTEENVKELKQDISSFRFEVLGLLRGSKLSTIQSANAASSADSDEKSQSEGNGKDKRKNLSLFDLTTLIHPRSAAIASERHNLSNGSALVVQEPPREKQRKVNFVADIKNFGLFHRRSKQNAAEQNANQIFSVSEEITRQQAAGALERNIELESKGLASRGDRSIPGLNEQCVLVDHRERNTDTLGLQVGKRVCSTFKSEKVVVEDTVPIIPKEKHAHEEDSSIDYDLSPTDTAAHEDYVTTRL
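Material: HEK293 cells with stable TRPC4beta plus mu-opioid receptor expression / Probe or stimulus: DAMGO in two steps, submaximal then maximal / Compound: single concentration per test compound / Technique: kinetic Fluo4 fluorescence imaging of calcium influx / Read-out: per-well B score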
TRPC4 potent – TRPC4 (mouse) allosteric potentiation; HEK293 TRPC4beta/mu-opioid, DAMGO EC20, Fluo-4 Ca2+ flux; stronger effect = higher value; B-score at 10 µM; actives 0.42% (n = 310,000); AID 2227;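 active = B-score of calcium response area above 5 SD of library B-scores, with initial fluorescence ratio within 5 SD of library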
TRPC6 act – activates the mouse TRPC6 cation channel; Q61143; HEK293-TRPC6 membrane potential dye fluorescence; stronger effect = higher value; B-score at 10 µM; actives 0.13% (n = 310,000); AID 2550;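 active = B-score of the integrated fluorescence ratio above library mean plus 3 SD, and starting fluorescence ratio within library mean plus 5 SD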;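 note: higher score means more depolarization so channel activation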
TRPC4 act – opens the mouse TRPC4 cation channel; AID 2237; Q9QUQ5; B-score at 10 µM; actives 0.49% (n = 310,000); HEK293 TRPC4beta/mu-opioid, Fluo4 calcium fluorescence; stronger effect = higher value;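 active = B-score above 5 SD of library B-scores, and initial fluorescence ratio not above library mean plus 5 SD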;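 note: positive B-score marks a calcium rise read as TRPC4 activation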
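Material: HEK293 stable line with TRPC4beta plus mu-opioid receptor; technique: Fluo4 calcium-sensitive dye fluorescence, kinetic, 1 Hz baseline; timing: Fluo4 dye loading 45 min at room temperature, 110 s recording; controls: assay buffer as low control, maximal DAMGO as high control; read-out: integrated baseline-normalised fluorescence ratio, converted to per-well B score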
Hits are given with their value.

What do the screens show for `CC1CC(C)CN(C(=S)Nc2ccc(SC(F)F)cc2)C1` (stereo not drawn)?
TRPC6 inh: inactive; TRPC4 block: inactive; TRPC4 potent: inactive; TRPC6 act: inactive; TRPC4 act: inactive

How did Cc1ccc(-c2nn(-c3ccccc3)cc2CSC(=N)N)cc1 do in these assays?
TRPC6 inh: inactive; TRPC4 block: inactive; TRPC4 potent: inactive; TRPC6 act: inactive; TRPC4 act: 68

What do the screens show for `CCCN(CCC)CCCNC(=O)CCNS(=O)(=O)c1ccc(Br)cc1`?
TRPC6 inh: inactive; TRPC4 block: inactive; TRPC4 potent: inactive; TRPC6 act: inactive; TRPC4 act: 76

How did O=C(Cn1nnc(-c2ccc([N+](=O)[O-])cc2)n1)NNC(=O)c1ccccc1 do in these assays?
TRPC6 inh: inactive; TRPC4 block: inactive; TRPC4 potent: inactive; TRPC6 act: inactive; TRPC4 act: inactive

How did CCCn1c(N)c(C(=O)CSc2n[nH]c(-c3ccc(C)cc3)n2)c(=O)[nH]c1=O do in these assays?
TRPC6 inh: inactive; TRPC4 block: inactive; TRPC4 potent: 123; TRPC6 act: inactive; TRPC4 act: inactive

Results for COc1cc(CN2CCCC(C(=O)N3CCc4ccccc4C3)C2)cc(OC)c1OC (stereo not drawn) ?
TRPC6 inh: inactive; TRPC4 block: inactive; TRPC4 potent: inactive; TRPC6 act: inactive; TRPC4 act: 55

How did Cc1ccc(/C=C/C(=O)c2ccc(O)cc2)cc1 do in these assays?
TRPC6 inh: inactive; TRPC4 block: -6; TRPC4 potent: inactive; TRPC6 act: inactive; TRPC4 act: inactive

How did CCOc1ccc2ncc(C(=O)c3ccc(OC)cc3)c(N3CCN(CC)CC3)c2c1 do in these assays?
TRPC6 inh: inactive; TRPC4 block: inactive; TRPC4 potent: inactive; TRPC6 act: inactive; TRPC4 act: 120

What do the screens show for `O=S(=O)(O)c1nc2ccccc2n1Cc1cccc2ccccc12`?
TRPC6 inh: inactive; TRPC4 block: inactive; TRPC4 potent: inactive; TRPC6 act: inactive; TRPC4 act: inactive

Results for Cc1cc(-c2csc3ncnc(N4CCN(C)CC4)c23)cc(C)c1C ?
TRPC6 inh: inactive; TRPC4 block: -7; TRPC4 potent: inactive; TRPC6 act: inactive; TRPC4 act: inactive

How did CCN1C(=NCCc2ccccn2)N[C@@H](c2cccc(F)c2)C(C(=O)OC)=C1C do in these assays?
TRPC6 inh: inactive; TRPC4 block: inactive; TRPC4 potent: inactive; TRPC6 act: inactive; TRPC4 act: inactive

Results for CCOc1ccccc1/C=N/NC(=O)c1nnn(-c2nonc2N)c1CN1CCCCCC1 ?
TRPC6 inh: inactive; TRPC4 block: inactive; TRPC4 potent: inactive; TRPC6 act: inactive; TRPC4 act: inactive

Results for CCn1c(SCC(=O)Nc2ccccc2)nc2ccccc2c1=O ?
TRPC6 inh: inactive; TRPC4 block: -5; TRPC4 potent: inactive; TRPC6 act: inactive; TRPC4 act: inactive

Results for CC(=O)Nc1cccc(NC(=O)c2ccc(C(=O)Nc3cccc(NC(C)=O)c3)nc2)c1 ?
TRPC6 inh: inactive; TRPC4 block: inactive; TRPC4 potent: inactive; TRPC6 act: inactive; TRPC4 act: 73

Results for COc1cccc(NC(=S)NN2C(C)CCCC2C)c1 (stereo not drawn) ?
TRPC6 inh: inactive; TRPC4 block: inactive; TRPC4 potent: 11; TRPC6 act: inactive; TRPC4 act: inactive

Results for COC(=O)CN(C)C(=O)c1cccc(OC2CCN(S(=O)(=O)N(C)C)CC2)c1 ?
TRPC6 inh: inactive; TRPC4 block: inactive; TRPC4 potent: inactive; TRPC6 act: inactive; TRPC4 act: inactive

How did Cc1cccc(OCCOCCN2CCOCC2)c1C do in these assays?
TRPC6 inh: inactive; TRPC4 block: inactive; TRPC4 potent: inactive; TRPC6 act: inactive; TRPC4 act: inactive

How did Fc1ccc(-n2cc(CNCCc3ccccn3)c(-c3ccccc3Cl)n2)cc1 do in these assays?
TRPC6 inh: inactive; TRPC4 block: inactive; TRPC4 potent: inactive; TRPC6 act: inactive; TRPC4 act: 253

How did CSc1cccc(NC(=O)Cn2cnc(S(=O)(=O)N3CCCC3)c2)c1 do in these assays?
TRPC6 inh: inactive; TRPC4 block: inactive; TRPC4 potent: inactive; TRPC6 act: inactive; TRPC4 act: inactive

How did CC(C)(C)OC(=O)N1CCC(c2cc(=O)n3[nH]cc(C(=O)Nc4ccc(F)c(Cl)c4)c3n2)CC1 do in these assays?
TRPC6 inh: inactive; TRPC4 block: inactive; TRPC4 potent: inactive; TRPC6 act: inactive; TRPC4 act: inactive

What do the screens show for `N#CC(C#N)=c1ccc2c(c1)N1C3=C(CCCC3)CC3CCCCC31N=2` (stereo not drawn)?
TRPC6 inh: -8.5; TRPC4 block: inactive; TRPC4 potent: inactive; TRPC6 act: inactive; TRPC4 act: inactive

What do the screens show for `COc1ccccc1CNCC(=O)Nc1ccc(C#N)cc1`?
TRPC6 inh: inactive; TRPC4 block: inactive; TRPC4 potent: inactive; TRPC6 act: inactive; TRPC4 act: inactive

How did CCOCCOC(=O)c1ccc(NC(=O)C2COc3ccccc3O2)cc1 (stereo not drawn) do in these assays?
TRPC6 inh: inactive; TRPC4 block: inactive; TRPC4 potent: inactive; TRPC6 act: inactive; TRPC4 act: inactive

What do the screens show for `O=[N+]([O-])c1ccc(CN2CCN(c3nc4ccccc4s3)CC2)cc1`?
TRPC6 inh: inactive; TRPC4 block: inactive; TRPC4 potent: 19; TRPC6 act: inactive; TRPC4 act: inactive

Results for CN(C)CCCn1c(=O)n(Cc2ccco2)c(=O)c2c3c(sc21)CCCCC3 ?
TRPC6 inh: inactive; TRPC4 block: inactive; TRPC4 potent: inactive; TRPC6 act: inactive; TRPC4 act: inactive

What do the screens show for `Cc1ccc2nc(C)c(Cl)c(=O)n2c1`?
TRPC6 inh: inactive; TRPC4 block: inactive; TRPC4 potent: inactive; TRPC6 act: inactive; TRPC4 act: inactive

How did Cc1cc(C)n(-c2ccc(S(=O)(=O)N3CCCC3)cc2[N+](=O)[O-])n1 do in these assays?
TRPC6 inh: inactive; TRPC4 block: inactive; TRPC4 potent: inactive; TRPC6 act: inactive; TRPC4 act: inactive

How did CCCN(CCC)CCCNC(=O)C1CCN(S(=O)(=O)c2cccc3nsnc23)CC1 do in these assays?
TRPC6 inh: inactive; TRPC4 block: inactive; TRPC4 potent: inactive; TRPC6 act: inactive; TRPC4 act: 134

Results for CCN1CCN(c2c(Cl)cccc2NC(=O)c2ccco2)CC1 ?
TRPC6 inh: inactive; TRPC4 block: inactive; TRPC4 potent: inactive; TRPC6 act: inactive; TRPC4 act: 65

How did CC1CCCCN1C(=O)COC(=O)/C=C/c1ccc2ccccc2n1 (stereo not drawn) do in these assays?
TRPC6 inh: inactive; TRPC4 block: inactive; TRPC4 potent: inactive; TRPC6 act: inactive; TRPC4 act: inactive

How did Cc1ccc(Oc2nc(-c3cccnc3)nc3ccccc23)c([N+](=O)[O-])n1 do in these assays?
TRPC6 inh: inactive; TRPC4 block: inactive; TRPC4 potent: inactive; TRPC6 act: inactive; TRPC4 act: inactive

How did Cc1ccc(C)c(N2C(=O)c3ccc(C(=O)OCC(=O)c4c(N)n(C)c(=O)n(C)c4=O)cc3C2=O)c1 do in these assays?
TRPC6 inh: inactive; TRPC4 block: inactive; TRPC4 potent: 11; TRPC6 act: inactive; TRPC4 act: inactive
